Screens deposited in PubChem BioAssay by several laboratories.
MC4R antagonist: MC4R antagonists of cAMP signaling, primary screen, cell-based, TR-FRET, antagonist arm of biased-ligand search | MC4R-expressing cells, MTII-stimulated cAMP, LANCE TR-FRET | hit rate 0.48% among 360,000 | inhibition, % at 6.5 µM | Melanocortin receptor 4 (Homo sapiens), P32245 | AID 540295, 2011;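 active means inhibition above its plate's cutoff, the mean of tested wells on that plate plus 3 SD, cut at about 29% in these data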
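Material – human MC4R-expressing U2OS cells · Repeats – no replicates · Detection – TR-FRET with Eu-cAMP and labeled anti-cAMP, 671 nm · Times – compound 30 min, challenge 1 h, detection 1 h · Compound – single nominal compound dose of 6.5 µM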
MIN6 prolif: inducers of MIN6 beta-cell proliferation, primary screen, ATP luminescence, uHTS. MIN6 cells proliferation, ATPlite luminescence, 48 h; cells starved in 0.2% serum; 100% = growth in 10% serum. proliferation, % at 10 µM. hit rate 0.29% among 330,000. AID 2380, 2010;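 active means compounds whose signal lies at least 3.5 SD above the mean of all wells on their plate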
TLR4-MyD88 BLA: inhibitors of TLR4-MyD88 association in cells, primary screen, cell-based, HeLa CL3-4, BLA complementation, FRET ratio. HeLa CL3-4 TLR4/MyD88 BLA complementation. Toll-like receptor 4 (Homo sapiens) + Myeloid differentiation primary response protein …. inhibition, % at 8.4 µM. hit rate 0.18% among 200,000; in the data active means inhibition above about 25%
TLR9-MyD88 inh: inhibitors of TLR9-MyD88 association in cells, primary screen, cell-based, CHO, BLA complementation, fluorescence. Toll-like receptor 9 (Homo sapiens) + Myeloid differentiation primary response protein …. CCF4 FRET ratio. inhibition, % at 4.98 µM. hit rate 0.21% among 340,000. AID 504734, 2011;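 active means inhibition above the mean over all tested compounds plus 3 SD, cut at about 21% in these data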
NOD2 RIPK2 PPI: NOD2-RIPK2 binding disruptors in cells, primary screen, fluorescence, CHO cells, BLA complementation. Receptor-interacting serine/threonine-protein kinase 2 (Homo sapiens), O43353. CCF4 ratio. inhibition, % at 4.98 µM. hit rate 0.38% among 360,000. AID 624267, 2012; in the data active means inhibition above about 21%
MC4R ag barr: MC4R agonists recruiting beta-arrestin, primary screen, cell-based, luminescence, agonist arm of biased-ligand search; U2OS MC4R beta-arrestin complementation; percent of melanotan II response, DMSO zero; activation, % at 8.9 µM; Melanocortin receptor 4 (Homo sapiens), P32245; hit rate 0.98% among 360,000; AID 540308, 2011;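 active means activation above a per-plate cutoff, the mean activation of sample wells on that plate plus 3 SD, cut at about 8% in these data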
MC4R barr ag: MC4R beta-arrestin agonists, retest, confirmation, cell-based, luminescence, U2OS; shares compounds with MC4R ag barr; hit rate 31% among 2,400; U2OS MC4R beta-arrestin recruitment; scaled DMSO 0%, Melanotan II 100%; activation, % at 8.9 µM;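 active means mean activation across replicates above the hit cutoff set in the earlier primary screen, cut at about 8% in these data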
MOR DOR agonist: agonists of MOR-DOR heterodimerization, counter-screen for MC4R biased agonist project, cell-based, luminescence; activation, % at 9.2 µM; U2OS PathHunter beta-arrestin, beta-gal luminescence; percent of deltorphin B response, DMSO zero; hit rate 5.8% among 2,400; shares compounds with MC4R ag barr;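 active means mean activation across replicates exceeds the hit threshold derived in the earlier primary screen, cut at about 18% in these data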
Target sequence (P35372 whole entry, looked up): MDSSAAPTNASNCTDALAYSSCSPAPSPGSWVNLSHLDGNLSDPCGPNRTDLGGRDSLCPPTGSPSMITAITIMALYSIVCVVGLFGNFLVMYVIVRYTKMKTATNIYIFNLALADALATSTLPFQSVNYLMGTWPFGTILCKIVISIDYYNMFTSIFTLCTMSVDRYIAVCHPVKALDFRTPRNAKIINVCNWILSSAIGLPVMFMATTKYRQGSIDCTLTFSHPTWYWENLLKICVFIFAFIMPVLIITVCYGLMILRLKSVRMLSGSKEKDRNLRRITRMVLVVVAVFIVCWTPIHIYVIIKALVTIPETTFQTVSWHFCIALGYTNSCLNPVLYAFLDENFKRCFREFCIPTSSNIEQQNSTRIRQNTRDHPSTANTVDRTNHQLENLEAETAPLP
Target sequence (P41143 whole entry, looked up): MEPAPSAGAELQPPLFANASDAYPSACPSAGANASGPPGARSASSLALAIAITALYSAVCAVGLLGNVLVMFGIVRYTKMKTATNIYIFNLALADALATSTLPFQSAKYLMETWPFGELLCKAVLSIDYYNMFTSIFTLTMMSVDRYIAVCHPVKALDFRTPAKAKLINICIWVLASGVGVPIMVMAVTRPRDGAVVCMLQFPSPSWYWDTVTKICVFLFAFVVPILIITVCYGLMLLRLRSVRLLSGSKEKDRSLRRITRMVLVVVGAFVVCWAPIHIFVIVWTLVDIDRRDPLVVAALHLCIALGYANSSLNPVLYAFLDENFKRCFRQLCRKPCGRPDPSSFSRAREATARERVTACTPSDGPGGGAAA
A number is an active result; - = inactive; . = not tested or not shown. Only some compounds are listed: those with a hit (about 2.1% of all), similar ones and a draw of the others.

SMILES	MC4R antagonist	MIN6 prolif	TLR4-MyD88 BLA	TLR9-MyD88 inh	NOD2 RIPK2 PPI	MC4R ag barr	MC4R barr ag	MOR DOR agonist
S=C1Nc2ccccc2Sc2ccc(Cl)cc21	-	-	-	-	-	23	10	-
O=C(Cn1c(=O)n(CC2CCCO2)c(=O)c2ccccc21)c1ccc(Cl)c(Cl)c1 (configuration not stated)	-	-	-	-	-	11	-	-
Cc1cccc(C(C)C)c1NC(=O)COC(=O)c1cccc(S(=O)(=O)N2CCc3ccccc3C2)c1	-	-	-	-	-	18	8.6	-
O=c1oc(CCCO)cc2ccccc12	-	-	.	-	-	-	.	.
CN(c1ccccc1C(=O)Nc1ccccc1-c1ccccc1)S(C)(=O)=O	-	-	.	-	-	-	.	.
Cc1onc(-c2ccccc2)c1C(=O)Nc1nc(-c2cc(F)ccc2F)cs1	-	-	-	-	-	34	-	-
CCOc1cc(/C=C2\CCn3c2nc2cc(Cl)ccc2c3=O)ccc1O	-	-	.	-	-	12	9.2	-
Cc1ccc(-c2nn3c(C)nnc3s2)cc1NC(=O)c1ccc(-c2cccc(Cl)c2)o1	-	-	-	-	-	13	-	-
Cc1nn(-c2ccc(Cl)cc2)c(=O)c2ccccc12	-	-	-	-	-	-	.	.
O=C(C(=O)N1CCN(C(=O)OCc2ccccc2)CC1)c1cccs1	.	.	.	.	-	.	.	.
C/C(Cc1ccccc1)=N\NC(=O)CNC(=O)c1ccc(C(C)(C)C)cc1	-	-	-	-	-	-	.	.
CC(=O)c1nn(-c2cccc(C)c2)cc1C(=O)c1cccc(Br)c1	-	-	.	-	-	12	-	-
COc1ccc(-c2cc(C(=O)Nc3cc(C)on3)no2)cc1	.	-	-	-	.	.	.	.
C/C(=N\NC(=O)c1ccc(CN(C)S(=O)(=O)c2ccc(C)cc2)cc1)c1ccc(OC(F)F)cc1	-	-	-	-	-	-	.	.
CCCCC1Cc2[nH][nH]c(=O)c2C(c2ccc(Cl)cc2)O1 (configuration not stated)	.	.	.	.	-	.	.	.
Cc1ccc(NC(=O)CN(C)C(=O)c2ccc(NS(=O)(=O)c3ccc4[nH]c(=O)[nH]c4c3)cc2)cc1	-	-	.	-	-	-	.	.
CCCCn1c(N)c(N(CCOC)C(=O)c2ccc(N3CCCC3=O)cc2)c(=O)[nH]c1=O	-	-	.	-	-	-	.	.
Cc1cccc(C)c1NC(=O)C1c2ccccc2OCC(=O)N1C1CC1 (configuration not stated)	.	.	.	.	-	.	.	.
CCN1CCN(CCNC(=O)c2ccc(/C=C3\Sc4ccccc4N(Cc4ccccc4F)C3=O)cc2)CC1	-	-	-	-	-	12	17	-
Nc1cccc(-c2nc3cc(S(=O)(=O)c4ccc5oc(-c6cccc(N)c6)nc5c4)ccc3o2)c1	-	-	-	-	-	14	-	-
Cc1cc(C)nc(SCC(=O)Nc2ncc(Cc3ccc(Cl)c(Cl)c3)s2)n1	-	-	-	-	-	21	-	-
CC(=O)c1ccc(N/C=C\C(=O)c2ccc(C)cc2)cc1	-	-	-	-	-	-	.	.
O=C(CSc1ccc(C(F)(F)F)cc1[N+](=O)[O-])Nc1ccc2ccccc2c1	-	-	-	-	-	11	-	-
O=C(CSC1=Nc2ccccc2C2CC=NN12)Nc1ccc(F)cc1Cl (configuration not stated)	-	-	-	-	-	26	-	-
NC(Cc1ccc(Cl)cc1)c1csc(Nc2ccc(-c3ccccc3)nn2)n1 (configuration not stated)	-	.	.	.	-	15	33	-
SMILES	MC4R antagonist	MIN6 prolif	TLR4-MyD88 BLA	TLR9-MyD88 inh	NOD2 RIPK2 PPI	MC4R ag barr	MC4R barr ag	MOR DOR agonist
Cc1ccccc1C(OCC(O)CN1CCC(C(N)=O)CC1)c1ccccc1 (configuration not stated)	-	-	.	-	-	-	.	.
Cc1cc(OCC(=O)NNC(=S)NCC2CCCO2)cc(C)c1Cl (configuration not stated)	-	-	.	-	-	-	.	.
COc1cc(C)c(/C=C(\C#N)C(=O)Nc2cccc(C)c2)cc1C(C)C	-	-	-	-	-	13	-	-
COC(=O)c1cccc(NC(=O)c2nn(C(C)C)c(=O)c3ccccc23)c1	-	-	-	-	-	14	-	-
Cn1c(=O)c(C(=O)CSc2ccccc2)c(N)n(Cc2ccccc2)c1=O	-	-	-	-	-	30	-	-
COc1ccc(CC(=O)Nc2ccc3c(c2)OC2(CCCC2)O3)c(OC)c1	-	.	.	-	-	-	.	.
COc1cccc2cc(C(=O)OCc3ccccc3)c(=O)oc12	-	-	.	-	-	-	.	.
C#CCOCCOCCOCCNc1nc(N2CCN(C(=O)CCCCCCCCCCNC(=O)[C@H]([C@@H](C)CC)n3cc(CCCCN=C(N)N)nn3)CC2)nc(N2CCN(C(=O)CCCCCCCCCCNC(=O)[C@H]([C@@H](C)CC)n3cc(CCCCN=C(N)N)nn3)CC2)n1	.	-	.	.	.	.	.	.
CCSc1nnc(NC(=O)C2CC2c2ccccc2)s1 (configuration not stated)	-	-	-	-	-	15	-	-
c1ccc(-c2csc(Nc3nc(N4CCOCC4)nc(N4CCOCC4)n3)n2)cc1	-	-	-	-	-	14	11	-
Cc1nn(-c2cccc(Cl)c2)c(Cl)c1/C=N/NC(=O)c1cccs1	-	-	-	-	-	25	-	-
COc1ccc(C(=O)NCCS(=O)(=O)N2CCc3ccccc3C2)cc1	-	-	.	-	-	-	.	.
CCCN1C(=O)/C(=C/c2c(NCCCOCC)nc3c(C)cccn3c2=O)SC1=S	-	.	-	-	-	-	.	.
Cc1ccc(NC(=O)c2ccc(N/N=C/c3cccc(O)c3)c([N+](=O)[O-])c2)cc1	-	-	-	-	-	9.9	-	-
Cc1ccc(C(=O)NCc2nnc(SCC(=O)Nc3sc4c(c3C#N)CCCC4)n2C)cc1	-	-	-	-	-	-	.	.
